This note sets out measurements from ChEMBL document CHEMBL3112476, “Inhibition of IκB kinase-β and IκB kinase-α by heterocyclic adamantyl arotinoids” (Bioorg Med Chem, 2014).

Experiment [1] addresses T1, Inhibitor of nuclear factor kappa-B kinase subunit alpha (Homo sapiens) (UniProt O15111).
T1 sequence (whole entry): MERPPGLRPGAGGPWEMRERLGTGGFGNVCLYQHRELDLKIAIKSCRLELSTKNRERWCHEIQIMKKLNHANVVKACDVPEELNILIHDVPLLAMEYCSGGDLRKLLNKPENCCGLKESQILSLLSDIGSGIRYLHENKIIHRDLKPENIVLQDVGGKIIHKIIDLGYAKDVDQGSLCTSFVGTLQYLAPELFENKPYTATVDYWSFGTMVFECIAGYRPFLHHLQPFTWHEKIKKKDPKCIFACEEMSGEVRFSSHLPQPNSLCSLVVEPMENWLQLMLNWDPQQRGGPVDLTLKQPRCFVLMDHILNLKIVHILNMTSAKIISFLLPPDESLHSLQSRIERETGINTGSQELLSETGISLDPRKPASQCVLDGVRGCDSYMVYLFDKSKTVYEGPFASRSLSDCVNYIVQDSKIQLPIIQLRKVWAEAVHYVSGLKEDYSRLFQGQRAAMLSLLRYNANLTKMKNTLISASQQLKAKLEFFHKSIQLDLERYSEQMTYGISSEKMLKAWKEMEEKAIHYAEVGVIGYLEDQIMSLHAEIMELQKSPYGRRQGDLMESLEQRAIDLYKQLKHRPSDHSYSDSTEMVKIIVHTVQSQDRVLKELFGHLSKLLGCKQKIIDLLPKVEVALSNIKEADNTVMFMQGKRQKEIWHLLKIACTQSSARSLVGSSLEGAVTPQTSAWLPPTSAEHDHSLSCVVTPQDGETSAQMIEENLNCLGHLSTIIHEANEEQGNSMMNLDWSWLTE
The experiment is described as follows: Inhibition of recombinant IKKalpha (unknown origin) using ulight-IkappaomegaBalpha as substrate at 20 uM after 2 hrs by LANCE ultra TR-FRET assay relative to control. The procedure, abridged:
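Recombinant IKKα (4 nM), IKKβ (1 nM) or IKKε (2 nM) in 50 mM Hepes pH 7.4, 10 mM MgCl2, 1 mM EGTA, 2 mM DTT, 0.01% Tween-20. Substrate was 50 nM ULight-IκBα (IKKα/β) or ULight-rpS6 (IKKε); ATP was 1.25 µM (α/β) or 5 µM (ε). Compound was tested at 20 µM. Incubation was 1 h (IKKβ) or 2 h (IKKα/ε) at room temperature, stopped with 20 mM EDTA plus 2 nM Eu-anti-phospho antibody, then TR-FRET 665/615 nm. Results are percent inhibition versus solvent; 3–4 experiments, triplicate.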
Background: Time-resolved FRET reads energy transfer from a long-lived donor to a nearby acceptor.

Experiment [2] deals with T2, Inhibitor of nuclear factor kappa-B kinase subunit epsilon (Homo sapiens) (UniProt Q14164).
T2 sequence (whole entry): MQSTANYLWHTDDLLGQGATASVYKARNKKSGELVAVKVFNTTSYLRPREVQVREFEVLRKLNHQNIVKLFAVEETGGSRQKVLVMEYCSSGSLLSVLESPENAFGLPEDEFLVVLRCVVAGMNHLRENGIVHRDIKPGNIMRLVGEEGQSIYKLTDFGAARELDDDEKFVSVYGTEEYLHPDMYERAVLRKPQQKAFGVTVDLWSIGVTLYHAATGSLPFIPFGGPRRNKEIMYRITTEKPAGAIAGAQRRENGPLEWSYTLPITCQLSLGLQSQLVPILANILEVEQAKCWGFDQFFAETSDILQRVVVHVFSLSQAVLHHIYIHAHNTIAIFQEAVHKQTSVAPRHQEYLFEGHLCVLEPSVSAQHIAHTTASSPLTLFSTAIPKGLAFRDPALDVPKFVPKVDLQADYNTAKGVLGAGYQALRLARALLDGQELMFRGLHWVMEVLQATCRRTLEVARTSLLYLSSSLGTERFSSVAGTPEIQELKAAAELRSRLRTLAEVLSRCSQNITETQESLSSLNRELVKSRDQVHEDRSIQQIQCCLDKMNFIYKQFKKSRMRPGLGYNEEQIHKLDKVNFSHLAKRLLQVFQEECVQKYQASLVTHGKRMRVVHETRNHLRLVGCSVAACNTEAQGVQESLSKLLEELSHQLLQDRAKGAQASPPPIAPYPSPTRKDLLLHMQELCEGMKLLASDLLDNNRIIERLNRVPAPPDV
The experiment is described as follows: Inhibition of recombinant IKKepsilon (unknown origin) using ulight-rpS6 as substrate at 20 uM after 2 hrs by LANCE ultra TR-FRET assay relative to control.

Another experiment has as its system Jurkat. The experiment is described as follows: Induction of apoptosis in human Jurkat cells assessed as activation of DEVDase at 5 uM after 4 hrs by fluorometric assay relative to control. It counts as functional. The procedure, abridged: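 Jurkat cells (20,000/well, 0.5% FBS RPMI) were treated 4 h with 5 µM compound and lysed 15 min in PIPES pH 7 buffer with NP-40, cytochalasin B and protease inhibitors. An equal volume of 2× caspase buffer containing 100 µM Ac-DEVD-AFC was added. AFC fluorescence (ex 390/em 510 nm) was read every 2 min for 1 h at 37 °C; the linear slope was taken as activity, expressed as fold over DMSO control. Data: 2 experiments, triplicate.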

Experiment [3] deals with T3, Inhibitor of nuclear factor kappa-B kinase subunit beta (Homo sapiens) (UniProt O14920).
T3 sequence (whole entry): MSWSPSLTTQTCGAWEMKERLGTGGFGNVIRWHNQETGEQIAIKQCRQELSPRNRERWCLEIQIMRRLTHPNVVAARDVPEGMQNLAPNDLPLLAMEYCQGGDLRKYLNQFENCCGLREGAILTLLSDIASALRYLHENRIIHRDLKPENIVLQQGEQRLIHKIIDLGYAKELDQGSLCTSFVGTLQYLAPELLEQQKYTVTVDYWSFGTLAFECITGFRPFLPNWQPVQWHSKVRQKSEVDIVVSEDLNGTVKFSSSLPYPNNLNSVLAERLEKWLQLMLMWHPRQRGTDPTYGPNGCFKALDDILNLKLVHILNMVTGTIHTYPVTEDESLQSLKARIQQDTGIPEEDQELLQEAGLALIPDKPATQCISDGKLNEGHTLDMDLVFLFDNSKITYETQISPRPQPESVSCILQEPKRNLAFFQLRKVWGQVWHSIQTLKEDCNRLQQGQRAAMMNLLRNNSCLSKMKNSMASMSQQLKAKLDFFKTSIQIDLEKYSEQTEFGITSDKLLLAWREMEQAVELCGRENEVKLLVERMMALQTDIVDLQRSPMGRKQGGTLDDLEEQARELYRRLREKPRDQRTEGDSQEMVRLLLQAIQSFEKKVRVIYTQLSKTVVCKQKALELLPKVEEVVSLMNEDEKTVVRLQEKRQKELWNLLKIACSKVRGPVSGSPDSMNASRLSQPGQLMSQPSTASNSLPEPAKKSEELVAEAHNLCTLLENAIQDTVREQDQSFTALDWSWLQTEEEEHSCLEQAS
The experiment is described as follows: Inhibition of recombinant IKKbeta (unknown origin) using ulight-IkappaomegaBalpha as substrate at 20 uM after 1 hr by LANCE ultra TR-FRET assay relative to control.

Experiment [4] is described as follows: Cytotoxicity against human Jurkat T cells assessed as cell viability at 4 uM after 24 hrs by CellTiter-Glo assay relative to control. The following applies: read-out: Activity. Format: functional. The gist of the method: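 Jurkat cells in 0.5% FBS RPMI were exposed to 4 µM compound or 0.1% DMSO for 24 h. Viability was read as ATP by CellTiter-Glo luminescence and expressed as percent of solvent control; below 60% counted as cell killing. Data: three experiments, triplicate.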
Background: ATP-based viability assays read luminescence as a measure of living cells.

Experiment [5] addresses T4, Retinoic acid receptor alpha (Homo sapiens) (UniProt P10276).
T4 sequence (whole entry): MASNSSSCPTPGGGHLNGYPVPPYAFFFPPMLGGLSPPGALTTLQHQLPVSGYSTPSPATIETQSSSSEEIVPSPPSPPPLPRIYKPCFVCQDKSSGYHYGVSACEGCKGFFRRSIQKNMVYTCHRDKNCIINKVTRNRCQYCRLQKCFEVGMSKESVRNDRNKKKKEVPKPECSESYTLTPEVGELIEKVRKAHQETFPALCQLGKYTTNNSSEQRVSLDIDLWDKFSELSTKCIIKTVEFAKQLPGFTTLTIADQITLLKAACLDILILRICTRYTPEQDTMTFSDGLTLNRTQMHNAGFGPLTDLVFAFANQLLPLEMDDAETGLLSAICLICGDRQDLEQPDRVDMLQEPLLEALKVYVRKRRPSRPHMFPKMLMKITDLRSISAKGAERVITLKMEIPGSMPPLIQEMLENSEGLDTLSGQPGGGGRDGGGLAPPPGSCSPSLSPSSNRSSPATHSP
The experiment is described as follows: Agonist activity at Gal4-fused RARalpha (unknown origin) transfected in HEK293 cells assessed as induction of transcriptional activity at 4 uM after 6 hrs by luciferase/beta-galactosidase reporter gene assay relative to control. It counts as cell-based. The gist of the method:
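Gal4-RARα or Gal4-RXRα (10 ng) plus 2 ng β-galactosidase vector, calcium phosphate transfection into HEK-293 cells carrying a 5×UAS luciferase reporter. After 16 h, cells were washed and given 5% charcoal-treated FBS medium, then rested 2 h. Stimulation was with 4 µM compound or 0.1% DMSO; controls were 1 µM atRA (RARα) or 1 µM CD3254 (RXRα). Harvest was at 6 h (RARα) or 24 h (RXRα). Luciferase/β-gal ratio was expressed as fold over unstimulated cells. Data: 2 experiments, triplicate.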
Background: A reporter such as luciferase makes a cellular process visible.

The target in experiment [6] is T4, Retinoic acid receptor alpha (Homo sapiens). The experiment is described as follows: Antagonist activity at Gal4-fused RARalpha (unknown origin) transfected in HEK293 cells assessed as ATRA-induced transcriptional activity at 4 uM by luciferase/beta-galactosidase reporter gene assay relative to ATRA-treated control. Format: cell-based. Also on record: scale not given: the % may be the effect or the level left. The gist of the method: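 Same Gal4-RARα HEK-293 UAS-luciferase system, stimulated with 0.1 µM atRA alone or with 4 µM compound (40-fold molar excess); 1 µM UVI2024 served as control antagonist. Background-subtracted luciferase was normalized to β-galactosidase and given as percent of atRA-stimulated cells. Data: 2–3 experiments, triplicate.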

For experiment [7], the target named is T5, Retinoic acid receptor alpha (Homo sapiens, UniProt P10276).
T5 sequence (P10276 whole entry): T4 sequence (whole entry)
The experiment is described as follows: Inverse agonist activity at RARalpha (unknown origin).

The target in experiment [8] is T6, Retinoic acid receptor RXR-alpha (Homo sapiens) (UniProt P19793).
T6 sequence (whole entry): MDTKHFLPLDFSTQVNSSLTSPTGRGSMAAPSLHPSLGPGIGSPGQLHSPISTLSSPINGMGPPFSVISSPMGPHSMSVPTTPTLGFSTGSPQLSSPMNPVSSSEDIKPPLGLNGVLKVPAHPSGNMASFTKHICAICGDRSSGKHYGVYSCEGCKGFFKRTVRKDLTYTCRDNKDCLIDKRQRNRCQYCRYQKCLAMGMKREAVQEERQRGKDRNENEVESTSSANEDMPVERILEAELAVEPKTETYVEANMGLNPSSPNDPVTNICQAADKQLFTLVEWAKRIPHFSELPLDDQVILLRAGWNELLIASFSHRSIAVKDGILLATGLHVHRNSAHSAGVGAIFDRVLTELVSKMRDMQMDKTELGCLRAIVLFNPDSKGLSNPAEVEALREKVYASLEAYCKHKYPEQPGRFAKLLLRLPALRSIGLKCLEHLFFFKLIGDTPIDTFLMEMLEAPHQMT
In words: Antagonist activity at recombinant GST-tagged RXRalpha LBD (unknown origin) assessed as inhibition of CD3254-induced fluorescein labeled D22 coactivator recruitment at 8 uM after 4 hrs by TR-FRET assay. The procedure, abridged:
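GST-RXRα LBD (5 nM) was incubated at room temperature with 150 nM fluorescein-D22 peptide in pH 7.4 Hepes binding buffer containing DTT, with a suboptimal concentration of CD3254 plus test ligand (≤1% DMSO). Terbium anti-GST antibody (2 nM) was the donor. The 520/495 nm TR-FRET ratio was read after 4 h and expressed as Delta F% versus controls lacking GST-RXRα.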

Experiment [9] in a line: Cytotoxicity against human Jurkat T cells assessed as cell viability after 24 hrs by CellTiter-Glo assay. It counts as functional, cell-based. The gist of the method:
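Jurkat cells were seeded the day before treatment in RPMI with 0.5% FBS (10,000 cells/well). They were treated in triplicate across an 8-point dose series starting at 10 µM, with DMSO ≤0.1% as solvent control. ATP was measured by CellTiter-Glo luminescence after 24 h; a time-0 reading separated cytostatic from cytotoxic effects. IC50 was fitted from the curve.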

For experiment [10], the target named is T7, Inhibitor of nuclear factor kappa-B kinase subunit beta (Homo sapiens, UniProt O14920).
T7 sequence (O14920 whole entry): T3 sequence (whole entry)
In words: Inhibition of recombinant IKKbeta (unknown origin) using ulight-IkappaomegaBalpha as substrate after 1 hr by LANCE ultra TR-FRET assay.

For orientation: inhibition means how much of the control response was suppressed. As usually defined, the IC50 is the concentration at which inhibition is half-maximal.

Take `O=C(O)/C=C/c1ccc(-c2ccc(O)c(C34CC5CC(CC(C5)C3)C4)c2)c(Cl)c1`: the figures for the inhibition in [1], in experiment [2] and in [3] were 41.3%, 24.1% and 40.6%, respectively. Also, in the experiment with Jurkat, the “fold change (FC)” value amounted to 74.3. In addition, the viability at 4 µM in experiment [4] is 6.6%.

For the molecule `CC(=O)NCCCOc1cc(/C=C/C(=O)O)ccc1-c1ccc(O)c(C23CC4CC(CC(C4)C2)C3)c1`, the inhibition came to 5% in experiment [1], 14.4% in experiment [2] and 0% in experiment [3]. Moreover, the “fold change (FC)” value in the experiment on Jurkat worked out at 6.1. Further, in experiment [4], the viability at 4 µM is 42.7%.

With `CC1(C)CC=C(C#Cc2ccccc2)c2cc(/C=C/c3ccc(C(=O)O)cc3)ccc21`, the fold change (FC) in experiment [5] is 1.3. Further, in [6], the Activity was 7.1%. This molecule gave an IC50 in experiment [7] of 0.114 µM.

Regarding `CCCCCOc1cc2c(cc1-c1cc(/C=C/C(=O)O)ccc1O)C(C)(C)CCC2(C)C`, the inhibition in [8] was determined as 25%.

Regarding `COCCOCOc1ccc(C(=O)/C=C/c2ccc(C(=O)O)cc2)cc1C12CC3CC(CC(C3)C1)C2`, the IC50 in experiment [9] came out at 3.33 µM; in experiment [10], 11.8 µM. The inhibition in [1] amounted to 56.3%; in experiment [2], 15.8%; in experiment [3], 43.9%. Moreover, the “fold change (FC)” value in the experiment with Jurkat came to 20.7. Also, the viability at 4 µM in [4] was 28.5%.
